Data on five molecules can be found in ChEMBL document CHEMBL1156310, “Stepwise synthesis of oligonucleotide-peptide conjugates containing guanidinium and lipophilic groups in their 3'-termini” (Bioorg Med Chem Lett, 2010).

In series [1] the test system is SH-SY5Y. The series can be described thus: Cellular uptake in human SH-SY5Y cells at 300 nM after 22 hrs by dual leucifearse reporter assay. The class given is ADME, cell-based. The settings on record: 0.3 µM. The procedure, abridged: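 Dual-luciferase plasmids (Renilla target, firefly internal control) transfected into SH-SY5Y; after 3 h, medium replaced with fresh medium containing ASO-peptide conjugates (150, 200, 300 nM) without Lipofectamine 2000. Luciferase activities measured 22 h after transfection; knockdown expressed as inhibition of Renilla expression. Phosphorothioate ASO targets Renilla mRNA 21-38 site.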
(A reporter such as luciferase makes a cellular process visible.)

Series [2] concerns SH-SY5Y. The series is described as follows: Antisense activity in human SH-SY5Y cells assessed as inhibition of luciferase gene expression at 60 nM after 22 hrs by luminometry in the presence of lipofectamine 2000. The class given is functional. Put shortly: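 SH-SY5Y cells cotransfected via Lipofectamine 2000 with Renilla (target) and firefly (internal control) luciferase plasmids plus phosphorothioate ASO derivatives at 60 nM, targeting Renilla mRNA site 21-38; scrambled sequences as controls. Read-out: Renilla luciferase inhibition normalized to firefly.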

Each structure is given as a SMILES string.

One may read the inhibition as the change of the read-out against control, counted positive when it falls. Molecule `Cc1cn([C@H]2C[C@H](OP(O)(=S)OC[C@H]3O[C@@H](n4cc(C)c(=O)[nH]c4=O)C[C@@H]3OP(O)(=S)OC[C@H]3O[C@@H](n4cnc5c(=O)[nH]c(N)nc54)[C@H](O)[C@@H]3OP(O)(=S)OC[C@H]3O[C@@H](n4cc(C)c(=O)[nH]c4=O)C[C@@H]3OP(O)(=S)OC[C@H]3O[C@@H](n4cc(C)c(=O)[nH]c4=O)C[C@@H]3OP(O)(=S)OC[C@H]3O[C@@H](n4cc(C)c(=O)[nH]c4=O)C[C@@H]3OP(O)(=S)OC[C@H]3O[C@@H](n4ccc(N)nc4=O)[C@H](O)[C@@H]3OP(O)(=S)OC[C@H]3O[C@@H](n4ccc(N)nc4=O)[C@H](O)[C@@H]3OP(O)(=S)OC[C@H]3O[C@@H](n4cc(C)c(=O)[nH]c4=O)C[C@@H]3OP(O)(=S)OC[C@H]3O[C@@H](n4cc(C)c(=O)[nH]c4=O)C[C@@H]3OP(O)(=S)OC[C@H]3O[C@@H](n4cc(C)c(=O)[nH]c4=O)C[C@@H]3OP(O)(=S)OC[C@H]3O[C@@H](n4cnc5c(=O)[nH]c(N)nc54)[C@H](O)[C@@H]3OP(O)(=S)OC[C@H]3O[C@@H](n4ccc(N)nc4=O)[C@H](O)[C@@H]3O)[C@@H](COP(O)(=S)O[C@H]3[C@@H](O)[C@H](n4ccc(N)nc4=O)O[C@@H]3COP(O)(=S)O[C@H]3C[C@H](n4cc(C)c(=O)[nH]c4=O)O[C@@H]3COP(O)(=S)O[C@H]3[C@@H](O)[C@H](n4cnc5c(=O)[nH]c(N)nc54)O[C@@H]3COP(O)(=S)O[C@H]3[C@@H](O)[C@H](n4cnc5c(=O)[nH]c(N)nc54)O[C@@H]3COP(O)(=S)O[C@H]3[C@@H](O)[C@H](n4cnc5c(N)ncnc54)O[C@@H]3COP(O)(=S)OCCCC(=O)N[C@H](CCCCN)C(=O)N[C@@H](CCCCN)C(=O)N[C@H](CCCCN)C(=O)N[C@@H](CCCCN)C(=O)NCCCCCCO)O2)c(=O)[nH]c1=O` (some centres not stated) had a Drug uptake in series [1] of 15%. The inhibition at 0.06 µM in series [2] was 57%.

For `Cc1cn([C@H]2C[C@H](OP(O)(=S)OC[C@H]3O[C@@H](n4cc(C)c(=O)[nH]c4=O)C[C@@H]3OP(O)(=S)OC[C@H]3O[C@@H](n4cnc5c(=O)[nH]c(N)nc54)[C@H](O)[C@@H]3OP(O)(=S)OC[C@H]3O[C@@H](n4cc(C)c(=O)[nH]c4=O)C[C@@H]3OP(O)(=S)OC[C@H]3O[C@@H](n4cc(C)c(=O)[nH]c4=O)C[C@@H]3OP(O)(=S)OC[C@H]3O[C@@H](n4cc(C)c(=O)[nH]c4=O)C[C@@H]3OP(O)(=S)OC[C@H]3O[C@@H](n4ccc(N)nc4=O)[C@H](O)[C@@H]3OP(O)(=S)OC[C@H]3O[C@@H](n4ccc(N)nc4=O)[C@H](O)[C@@H]3OP(O)(=S)OC[C@H]3O[C@@H](n4cc(C)c(=O)[nH]c4=O)C[C@@H]3OP(O)(=S)OC[C@H]3O[C@@H](n4cc(C)c(=O)[nH]c4=O)C[C@@H]3OP(O)(=S)OC[C@H]3O[C@@H](n4cc(C)c(=O)[nH]c4=O)C[C@@H]3OP(O)(=S)OC[C@H]3O[C@@H](n4cnc5c(=O)[nH]c(N)nc54)[C@H](O)[C@@H]3OP(O)(=S)OC[C@H]3O[C@@H](n4ccc(N)nc4=O)[C@H](O)[C@@H]3O)[C@@H](COP(O)(=S)O[C@H]3[C@@H](O)[C@H](n4ccc(N)nc4=O)O[C@@H]3COP(O)(=S)O[C@H]3C[C@H](n4cc(C)c(=O)[nH]c4=O)O[C@@H]3COP(O)(=S)O[C@H]3[C@@H](O)[C@H](n4cnc5c(=O)[nH]c(N)nc54)O[C@@H]3COP(O)(=S)O[C@H]3[C@@H](O)[C@H](n4cnc5c(=O)[nH]c(N)nc54)O[C@@H]3COP(O)(=S)O[C@H]3[C@@H](O)[C@H](n4cnc5c(N)ncnc54)O[C@@H]3COP(O)(=S)OCCCC(=O)NCCCCCCO)O2)c(=O)[nH]c1=O` (some centres not stated), in series [2], the inhibition at 0.06 µM was 69%.

On to `Cc1cn([C@H]2C[C@H](OP(O)(=S)OC[C@H]3O[C@@H](n4cc(C)c(=O)[nH]c4=O)C[C@@H]3OP(O)(=S)OC[C@H]3O[C@@H](n4cnc5c(=O)[nH]c(N)nc54)[C@H](O)[C@@H]3OP(O)(=S)OC[C@H]3O[C@@H](n4cc(C)c(=O)[nH]c4=O)C[C@@H]3OP(O)(=S)OC[C@H]3O[C@@H](n4cc(C)c(=O)[nH]c4=O)C[C@@H]3OP(O)(=S)OC[C@H]3O[C@@H](n4cc(C)c(=O)[nH]c4=O)C[C@@H]3OP(O)(=S)OC[C@H]3O[C@@H](n4ccc(N)nc4=O)[C@H](O)[C@@H]3OP(O)(=S)OC[C@H]3O[C@@H](n4ccc(N)nc4=O)[C@H](O)[C@@H]3OP(O)(=S)OC[C@H]3O[C@@H](n4cc(C)c(=O)[nH]c4=O)C[C@@H]3OP(O)(=S)OC[C@H]3O[C@@H](n4cc(C)c(=O)[nH]c4=O)C[C@@H]3OP(O)(=S)OC[C@H]3O[C@@H](n4cc(C)c(=O)[nH]c4=O)C[C@@H]3OP(O)(=S)OC[C@H]3O[C@@H](n4cnc5c(=O)[nH]c(N)nc54)[C@H](O)[C@@H]3OP(O)(=S)OC[C@H]3O[C@@H](n4ccc(N)nc4=O)[C@H](O)[C@@H]3O)[C@@H](COP(O)(=S)O[C@H]3[C@@H](O)[C@H](n4ccc(N)nc4=O)O[C@@H]3COP(O)(=S)O[C@H]3C[C@H](n4cc(C)c(=O)[nH]c4=O)O[C@@H]3COP(O)(=S)O[C@H]3[C@@H](O)[C@H](n4cnc5c(=O)[nH]c(N)nc54)O[C@@H]3COP(O)(=S)O[C@H]3[C@@H](O)[C@H](n4cnc5c(=O)[nH]c(N)nc54)O[C@@H]3COP(O)(=S)O[C@H]3[C@@H](O)[C@H](n4cnc5c(N)ncnc54)O[C@@H]3COP(O)(=S)OCCCC(=O)N[C@H](CCCCNC(=N)N)C(=O)N[C@@H](CCCCNC(=N)N)C(=O)NCCCCCCO)O2)c(=O)[nH]c1=O` (some centres not stated), for which the Drug uptake in series [1] was determined as 18%. Moreover, the inhibition at 0.06 µM in series [2] stood at 64%.

Turning to `CCCCCCCCNC(=O)NCCCC[C@@H](NC(=O)CCCOP(O)(=S)OC[C@H]1O[C@@H](n2cnc3c(N)ncnc32)[C@H](O)[C@@H]1OP(O)(=S)OC[C@H]1O[C@@H](n2cnc3c(=O)[nH]c(N)nc32)[C@H](O)[C@@H]1OP(O)(=S)OC[C@H]1O[C@@H](n2cnc3c(=O)[nH]c(N)nc32)[C@H](O)[C@@H]1OP(O)(=S)OC[C@H]1O[C@@H](n2cc(C)c(=O)[nH]c2=O)C[C@@H]1OP(O)(=S)OC[C@H]1O[C@@H](n2ccc(N)nc2=O)[C@H](O)[C@@H]1OP(O)(=S)OC[C@H]1O[C@@H](n2cc(C)c(=O)[nH]c2=O)C[C@@H]1OP(O)(=S)OC[C@H]1O[C@@H](n2cc(C)c(=O)[nH]c2=O)C[C@@H]1OP(O)(=S)OC[C@H]1O[C@@H](n2cnc3c(=O)[nH]c(N)nc32)[C@H](O)[C@@H]1OP(O)(=S)OC[C@H]1O[C@@H](n2cc(C)c(=O)[nH]c2=O)C[C@@H]1OP(O)(=S)OC[C@H]1O[C@@H](n2cc(C)c(=O)[nH]c2=O)C[C@@H]1OP(O)(=S)OC[C@H]1O[C@@H](n2cc(C)c(=O)[nH]c2=O)C[C@@H]1OP(O)(=S)OC[C@H]1O[C@@H](n2ccc(N)nc2=O)[C@H](O)[C@@H]1OP(O)(=S)OC[C@H]1O[C@@H](n2ccc(N)nc2=O)[C@H](O)[C@@H]1OP(O)(=S)OC[C@H]1O[C@@H](n2cc(C)c(=O)[nH]c2=O)C[C@@H]1OP(O)(=S)OC[C@H]1O[C@@H](n2cc(C)c(=O)[nH]c2=O)C[C@@H]1OP(O)(=S)OC[C@H]1O[C@@H](n2cc(C)c(=O)[nH]c2=O)C[C@@H]1OP(O)(=S)OC[C@H]1O[C@@H](n2cnc3c(=O)[nH]c(N)nc32)[C@H](O)[C@@H]1OP(O)(=S)OC[C@H]1O[C@@H](n2ccc(N)nc2=O)[C@H](O)[C@@H]1O)C(=O)NCCCCCCO` (some centres not stated), the inhibition at 0.06 µM in series [2] came to 55%.

For `CCCCCCCCc1ccc(NC(=O)NCCCC[C@@H](NC(=O)CCCOP(O)(=S)OC[C@H]2O[C@@H](n3cnc4c(N)ncnc43)[C@H](O)[C@@H]2OP(O)(=S)OC[C@H]2O[C@@H](n3cnc4c(=O)[nH]c(N)nc43)[C@H](O)[C@@H]2OP(O)(=S)OC[C@H]2O[C@@H](n3cnc4c(=O)[nH]c(N)nc43)[C@H](O)[C@@H]2OP(O)(=S)OC[C@H]2O[C@@H](n3cc(C)c(=O)[nH]c3=O)C[C@@H]2OP(O)(=S)OC[C@H]2O[C@@H](n3ccc(N)nc3=O)[C@H](O)[C@@H]2OP(O)(=S)OC[C@H]2O[C@@H](n3cc(C)c(=O)[nH]c3=O)C[C@@H]2OP(O)(=S)OC[C@H]2O[C@@H](n3cc(C)c(=O)[nH]c3=O)C[C@@H]2OP(O)(=S)OC[C@H]2O[C@@H](n3cnc4c(=O)[nH]c(N)nc43)[C@H](O)[C@@H]2OP(O)(=S)OC[C@H]2O[C@@H](n3cc(C)c(=O)[nH]c3=O)C[C@@H]2OP(O)(=S)OC[C@H]2O[C@@H](n3cc(C)c(=O)[nH]c3=O)C[C@@H]2OP(O)(=S)OC[C@H]2O[C@@H](n3cc(C)c(=O)[nH]c3=O)C[C@@H]2OP(O)(=S)OC[C@H]2O[C@@H](n3ccc(N)nc3=O)[C@H](O)[C@@H]2OP(O)(=S)OC[C@H]2O[C@@H](n3ccc(N)nc3=O)[C@H](O)[C@@H]2OP(O)(=S)OC[C@H]2O[C@@H](n3cc(C)c(=O)[nH]c3=O)C[C@@H]2OP(O)(=S)OC[C@H]2O[C@@H](n3cc(C)c(=O)[nH]c3=O)C[C@@H]2OP(O)(=S)OC[C@H]2O[C@@H](n3cc(C)c(=O)[nH]c3=O)C[C@@H]2OP(O)(=S)OC[C@H]2O[C@@H](n3cnc4c(=O)[nH]c(N)nc43)[C@H](O)[C@@H]2OP(O)(=S)OC[C@H]2O[C@@H](n3ccc(N)nc3=O)[C@H](O)[C@@H]2O)C(=O)NCCCCCCO)cc1` (some centres not stated), the inhibition at 0.06 µM in series [2] was found to be 8%.
